Read-outs that look alike come from different tables or passages of the source. Positions of bridges follow the written chain, without caps; N, C: chain ends. No end group written: not given here.
B1: CD40L (recombinant, His- and c-myc-tag fusion protein, E108 to L261) (ligand)
chain: ENSFEMQKGDQNPQIAAHVISEASSKTTSVLQWAEKGYYTMSNNLVTLENGKQLTVKRQGLYYIYAQVTFCSNREASSQAPFIASLCLKSPGRFERILLRAANTHSSAKPCGQQSIHLGGVFELQPGASVFVNVTDPSQVSHGTGFTSFGLLKL

Columns and labels:
[1] = target: T1, CD40L-Mac-1 I-domain interaction (Homo sapiens, UniProt P29965); assay type: binding
T1 sequence (P29965 108-261): B1 chain
Procedure, shortened: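 Recombinant CD40L (residues E108–L261, His- and c-myc-tagged) was incubated with immobilized Mac-1 I-domain alongside a range of cyclized peptide or scrambled peptide concentrations. Bound CD40L was detected with anti-c-myc-HRP and TMB substrate by colorimetric read-out. Anti-CD40L (100 μg/ml) and saline served as controls.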

[2] = assay type: in vivo, C57BL/6J mice; details: after intraperitoneal injection, FITC-coupled peptide, plasma fluorescence
Procedure, shortened: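 C57BL/6J mice received a single intraperitoneal injection of FITC- or TAMRA-labelled cyclized peptide or its scrambled control, at 100 or 200 μg. Plasma samples were collected at set time points, and peptide level was followed by plasma fluorescence.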

[3] = test system: Murine fibroblasts over-expressing CD40L; assay type: cell-based; details: flow cytometry; not to mock-transfected control cells
[4] = target: B1; assay: dynamic cell adhesion assay
[5] = target: T2, Mac-1 I-domain (recombinant, His-tag fusion protein, R115 to S340) (UniProt P11215 131-356); assay: SPR
[6] = target: T2, Mac-1 I-domain (recombinant, His-tag …); assay: SPR; remark: listed apart in the source

T2 sequence (P11215 131-356): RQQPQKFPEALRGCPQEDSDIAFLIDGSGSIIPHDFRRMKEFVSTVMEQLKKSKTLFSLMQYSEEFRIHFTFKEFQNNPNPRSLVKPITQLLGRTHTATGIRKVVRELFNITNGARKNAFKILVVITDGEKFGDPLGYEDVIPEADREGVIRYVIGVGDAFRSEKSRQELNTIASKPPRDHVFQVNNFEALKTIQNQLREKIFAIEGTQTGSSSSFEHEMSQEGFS

## EQLKKSKTL [M7]
[1]
  IC50: 200 to 900 nM

## FITC-labeled cM7: cM7 coupled to fluorescein isothiocyanate (CEQLKKSKTLC; disulfide 1-11; also: FITC coupled, site not given here)
[2]
  Time of highest plasma availability: 30 min
[3]
  Binding to Murine fibroblasts over-expressing CD40L: concentration-dependently bound

## CEQLKKSKTLC (disulfide 1-11) [cM7, cyclised version of peptide M7]
[4]
  IC50: 206 nM

## B1
[5]
  Kd: 671 nM
[6]
  Kd: 214 nM

From article PMC3291815 (Circulation Research, 2011)
